From ChEMBL document CHEMBL1159342, “Nitric oxide inhibitory isopimarane-type diterpenes from Orthosiphon stamineus of Indonesia” (J Nat Prod, 2003)

System: J774.1
Assay: Inhibition of LPS-induced NO production in mouse J774.1 cells after 24 hrs
Format: functional, cell-based
Details: J774.1, 24 h
In short: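 Cells harvested with trypsin, seeded at 1 × 10^5 cells/well, adhered 2 h at 37 °C under 5% CO2. Medium then replaced with fresh medium containing LPS (10 µg/mL) plus test compounds at indicated concentrations, 24 h. Nitrite in supernatant measured with Griess reagent (10 min, room temperature), absorbance 550 nm. Quantified against NaNO2 standard curve in medium, medium-only blank subtracted.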

Row | SMILES | IC50 [µM]
1 | C=C[C@@]1(C)C[C@@H](OC(=O)c2ccccc2)[C@@H]2[C@@](C)(CC(=O)O)[C@H](C(C)(C)C(=O)OC)C[C@@H](OC(C)=O)[C@@]2(O)C1=O [SECOORTHOSIPHOL B] | 127
2 | C=C[C@@]1(C)C[C@@H](OC(=O)c2ccccc2)[C@H]2[C@](O)(C1=O)[C@H](O)C[C@H]1C(C)(C)[C@H](O)[C@H](OC(C)=O)[C@H](OC(=O)c3ccccc3)[C@@]12C [ORTHOSIPHOL T] | 35.9
3 | C[C@@H]1C[C@H]2[C@@H]3CCC4=CC(=O)C=C[C@]4(C)[C@@]3(F)[C@@H](O)C[C@]2(C)[C@@]1(O)C(=O)CO [DEXAMETHASONE] | 170
4 | C=C[C@@]1(C)C[C@@H](O)[C@H]2[C@](O)(C1=O)[C@H](OC(C)=O)C[C@H]1C(C)(C)[C@H](O)[C@H](OC(C)=O)[C@H](OC(=O)c3ccccc3)[C@@]12C [ORTHOSIPHOL W] | 57.6
5 | C=C[C@@]1(C)C[C@@H](O)[C@H]2[C@](O)(C1=O)[C@H](OC(C)=O)C[C@H]1C(C)(C)[C@H](OC(C)=O)[C@H](OC(C)=O)[C@H](OC(=O)c3ccccc3)[C@@]12C [ORTHOSIPHOL U] | 59.7
6 | C=C[C@@]1(C)CC(=O)[C@H]2[C@](O)(C1=O)[C@H](OC(C)=O)C[C@H]1C(C)(C)[C@H](OC(C)=O)[C@H](OC(C)=O)[C@H](OC(=O)c3ccccc3)[C@@]12C [ORTHOSIPHOL J] | 66.3
7 | C=C[C@@]1(C)C[C@@H](O)[C@H]2[C@](O)(C1=O)[C@H](OC(C)=O)C[C@H]1C(C)(C)[C@H](OC(C)=O)[C@H](O)[C@H](OC(=O)c3ccccc3)[C@@]12C [ORTHOSIPHOL V] | 54.5
8 | C=C[C@@]1(C)C[C@@H](O)[C@@H]2[C@@]3(C)C=C(OC(C)=O)C(=O)C(C)(C)[C@@H]3C[C@@H](OC(C)=O)[C@@]2(O)C1=O [ORTHOSIPHOL Y] | 37.9
9 | C=C[C@@]1(C)CC(=O)[C@H]2[C@](O)(C1=O)[C@H](O)C[C@H]1C(C)(C)[C@H](OC(C)=O)[C@H](OC(C)=O)[C@H](OC(=O)c3ccccc3)[C@@]12C [ORTHOSIPHOL I] | 102
10 | C=C[C@@]1(C)C[C@@H](O)[C@H]2[C@](O)(C1=O)[C@H](O)C[C@H]1C(C)(C)[C@H](OC(C)=O)[C@H](OC(C)=O)[C@H](OC(=O)c3ccccc3)[C@@]12C [ORTHOSIPHOL G] | 145

More lines, in order of falling IC50, values ahead:

Row | IC50 [µM] | SMILES
11 | 35.7 | C=C[C@]1(C)C(=O)[C@]2(O)[C@H](OC(C)=O)C[C@H]3C(C)(C)[C@H](OC(C)=O)[C@H](O)[C@H](OC(=O)c4ccccc4)[C@]3(C)[C@H]2[C@H](OC(=O)c2ccccc2)[C@H]1O [ORTHOSIPHOL R]
12 | 34.5 | C=C[C@@]1(C)C[C@@H](OC(=O)c2ccccc2)[C@H]2[C@](O)(C1=O)[C@H](O)C[C@H]1C(C)(C)[C@H](OC(C)=O)[C@H](OC(C)=O)[C@H](OC(=O)c3ccccc3)[C@@]12C [ORTHOSIPHOL F]
13 | 32.1 | C=C[C@@]1(C)CC(=O)[C@H]2[C@](O)(C1=O)[C@H](OC(C)=O)C[C@H]1C(C)(C)[C@H](OC(=O)c3ccccc3)[C@H](OC(C)=O)[C@H](OC(=O)c3ccccc3)[C@@]12C [ORTHOSIPHONONE A]
14 | 27.7 | C=C[C@@]1(C)C[C@@H](O)[C@H]2[C@](O)(C1=O)[C@H](OC(C)=O)C[C@H]1C(C)(C)[C@H](OC(=O)c3ccccc3)[C@H](OC(C)=O)[C@H](OC(=O)c3ccccc3)[C@@]12C [ORTHOSIPHOL O]
15 | 26 | CNC(=N)NCCC[C@H](N)C(=O)O [TILARGININE]
16 | 20.5 | C=C[C@@]1(C)C[C@@H](OC(=O)c2ccccc2)[C@H]2[C@](O)(C1=O)[C@H](OC(C)=O)C[C@H]1C(C)(C)[C@H](OC(C)=O)[C@H](O)[C@H](OC(=O)c3ccccc3)[C@@]12C [ORTHOSIPHOL B]
17 | 14.4 | C=C[C@@]1(C)C[C@@H](OC(=O)c2ccccc2)[C@@H]2[C@@]3(C)C=C(OC(C)=O)C(=O)C(C)(C)[C@@H]3C[C@@H](OC(C)=O)[C@@]2(O)C1=O [ORTHOSIPHOL D]
18 | 11.5 | C=C[C@@]1(C)C[C@@H](OC(=O)c2ccccc2)[C@H]2[C@](O)(C1=O)[C@H](OC(C)=O)C[C@H]1C(C)(C)[C@H](O)[C@H](OC(C)=O)[C@H](OC(=O)c3ccccc3)[C@@]12C [ORTHOSIPHOL A]
19 | 6.4 | C=C[C@@]1(C)C[C@@H](O)[C@H]2[C@](O)(C1=O)[C@H](O)C[C@H]1C(C)(C)[C@H](OC(=O)c3ccccc3)[C@H](OC(C)=O)[C@H](OC(=O)c3ccccc3)[C@@]12C [ORTHOSIPHOL X]
